Assay results reported in ChEMBL document CHEMBL4715682, “Potent trifluoromethoxy, trifluoromethylsulfonyl, trifluoromethylthio and pentafluorosulfanyl containing (1,3,4-oxadiazol-2-yl)benzamides against drug-resistant Gram-positive bacteria” (RSC Med Chem, 2020).
Converted amounts (≈) assume the structure as drawn. The source made the active and inactive calls. The rule behind the calls is not given here.

Assays:
Format in all cases: functional
[1] = tested on: Staphylococcus aureus; test: Antibacterial activity against methicillin-resistant Staphylococcus aureus ATCC 33592 assessed as inhibition of visible bacterial growth incubated for 18 to 20 hrs by CLSI method; details: time 18-20 hrs
In short: (§1)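 CLSI broth microdilution. Strains grown aerobically overnight on tryptic soy agar at 37 °C, adjusted to 0.5 McFarland and diluted in cation-adjusted Mueller–Hinton broth to about 5×10^5 CFU/mL. Compounds and control drugs serially diluted across the plate. Incubated aerobically at 37 °C for 18-20 h. MIC is the lowest concentration with no visible growth.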

[2] = tested on: Staphylococcus aureus; test: Antibacterial activity against Staphylococcus aureus ATCC 25923 assessed as inhibition of visible bacterial growth incubated for 18 to 20 hrs by CLSI method; details: time 18-20 hrs; in short: as §1
[3] = tested on: Staphylococcus aureus; test: Antibacterial activity against vancomycin-resistant Staphylococcus aureus 12 assessed as inhibition of visible bacterial growth incubated for 18 to 20 hrs by CLSI method; details: time 18-20 hrs; in short: as §1
[4] = tested on: Staphylococcus aureus; test: Antibacterial activity against methicillin-resistant Staphylococcus aureus NRS385 assessed as inhibition of visible bacterial growth incubated for 18 to 20 hrs by CLSI method; details: time 18-20 hrs; in short: as §1
[5] = tested on: Staphylococcus aureus; test: Antibacterial activity against methicillin-sensitive Staphylococcus aureus ATCC 6538 assessed as inhibition of visible bacterial growth incubated for 18 to 20 hrs by CLSI method; details: time 18-20 hrs; in short: as §1
[6] = tested on: Staphylococcus aureus; test: Antibacterial activity against methicillin-sensitive Staphylococcus aureus NRS 107 assessed as inhibition of visible bacterial growth incubated for 18 to 20 hrs by CLSI method; details: time 18-20 hrs; in short: as §1
[7] = tested on: Staphylococcus aureus; test: Antibacterial activity against methicillin-resistant Staphylococcus aureus NRS384 assessed as inhibition of visible bacterial growth incubated for 18 to 20 hrs by CLSI method; details: time 18-20 hrs; in short: as §1
[8] = tested on: Staphylococcus aureus; test: Bactericidal activity against methicillin-resistant Staphylococcus aureus ATCC 33592 assessed as reduction in bacterial growth incubated for 18 hrs by CLSI method
[9] = tested on: Staphylococcus aureus; test: Antibacterial activity against methicillin-resistant Staphylococcus aureus NRS382 assessed as inhibition of visible bacterial growth incubated for 18 to 20 hrs by CLSI method; details: time 18-20 hrs; in short: as §1
[10] = tested on: Staphylococcus aureus; test: Antibacterial activity against methicillin-resistant Staphylococcus aureus NRS 119 assessed as inhibition of visible bacterial growth incubated for 18 to 20 hrs by CLSI method; details: time 18-20 hrs; in short: as §1
[11] = tested on: Staphylococcus aureus; test: Antibacterial activity against vancomycin-resistant Staphylococcus aureus 10 assessed as inhibition of visible bacterial growth incubated for 18 to 20 hrs by CLSI method; details: time 18-20 hrs; in short: as §1
[12] = tested on: Staphylococcus aureus; test: Antibacterial activity against methicillin-resistant Staphylococcus aureus NRS386 assessed as inhibition of visible bacterial growth incubated for 18 to 20 hrs by CLSI method; details: time 18-20 hrs; in short: as §1
[13] = tested on: Staphylococcus aureus; test: Antibacterial activity against methicillin-resistant Staphylococcus aureus NRS123 assessed as inhibition of visible bacterial growth incubated for 18 to 20 hrs by CLSI method; details: time 18-20 hrs; in short: as §1
[14] = tested on: Staphylococcus aureus; test: Antibacterial activity against methicillin-resistant Staphylococcus aureus NRS383 assessed as inhibition of visible bacterial growth incubated for 18 to 20 hrs by CLSI method; details: time 18-20 hrs; in short: as §1
[15] = tested on: Staphylococcus epidermidis; test: Antibacterial activity against Staphylococcus epidermidis NRS101 assessed as inhibition of visible bacterial growth incubated for 18 to 20 hrs by CLSI method; details: time 18-20 hrs
In short: (§2)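 Broth microdilution per CLSI. Strains grown aerobically overnight on TSA at 37 °C, suspended to 0.5 McFarland, diluted in CAMHB to about 5×10^5 CFU/mL. Agents serially diluted across plate; aerobic incubation 37 °C for 18-20 h. MIC = lowest concentration completely preventing visible growth.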

[16] = tested on: Staphylococcus aureus; test: Antibacterial activity against methicillin-resistant Staphylococcus aureus ATCC 33592 assessed as reduction in bacterial count at 3 x MIC incubated upto 24 hrs by time kill analysis; details: time hrs <=24
In short: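 Time-kill assay. […] Samples taken at 0, 2, 4, 8, 12 and 24 h, serially diluted in PBS and plated on tryptic soy agar. Viable CFU/mL counted after 18-20 h at 37 °C.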

[17] = tested on: Staphylococcus aureus; test: Antibacterial activity against methicillin-resistant Staphylococcus aureus NRS387 assessed as inhibition of visible bacterial growth incubated for 18 to 20 hrs by CLSI method; details: time 18-20 hrs; in short: as §1
[18] = tested on: Listeria monocytogenes; test: Antibacterial activity against Listeria monocytogenes ATCC 19111 assessed as inhibition of visible bacterial growth incubated for 18 to 20 hrs by CLSI method; details: time 18-20 hrs; in short: as §2
[19] = tested on: Staphylococcus aureus; test: Antibacterial activity against methicillin-resistant Staphylococcus aureus USA400 infected in mouse J774 cells assessed as log reduction in intracellular growth at 8 ug/ml incubated for 18 to 22 hrs; details: dose 8.0 µg/ml, time 18-22 hrs
In short: (§3)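 J774 murine macrophages grown in DMEM with 10% FBS at 37 °C, 5% CO2. Cells infected with MRSA USA400 at MOI about 10:1 for 1 h, then washed with gentamicin to remove extracellular bacteria. Agents added at 8 or 16 μg/mL in triplicate, with DMSO vehicle control, for 24 h. Cells lysed with 0.1% Triton-X, lysates plated on tryptic soy agar, and CFU counted after 18-22 h at 37 °C. Analysed by two-way ANOVA with Dunnett's test.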

[20] = tested on: Staphylococcus aureus; test: Antibacterial activity against methicillin-resistant Staphylococcus aureus USA400 infected in mouse J774 cells assessed as log reduction in intracellular growth at 16 ug/ml incubated for 18 to 22 hrs; details: dose 16.0 µg/ml, time 18-22 hrs; in short: as §3
[21] = tested on: Streptococcus pneumoniae; test: Antibacterial activity against cephalosporin-resistant Streptococcus pneumoniae ATCC 51916 assessed as inhibition of visible bacterial growth incubated for 18 to 20 hrs by CLSI method; details: time 18-20 hrs; in short: as §1
[22] = tested on: Enterococcus faecalis; test: Antibacterial activity against vancomycin- resistant Enterococcus faecalis ATCC 51299 assessed as inhibition of visible bacterial growth incubated for 18 to 20 hrs by CLSI method; details: time 18-20 hrs; in short: as §1
[23] = tested on: Enterococcus faecalis; test: Antibacterial activity against vancomycin- resistant Enterococcus faecalis ATCC 700221 assessed as inhibition of visible bacterial growth incubated for 18 to 20 hrs by CLSI method; details: time 18-20 hrs; in short: as §1
[24] = tested on: Staphylococcus aureus; test: Antibacterial activity against methicillin-resistant Staphylococcus aureus NRS484 assessed as inhibition of visible bacterial growth incubated for 18 to 20 hrs by CLSI method; details: time 18-20 hrs; in short: as §1
[25] = tested on: Streptococcus pneumoniae; test: Antibacterial activity against […] Streptococcus pneumoniae ATCC 700677 assessed as inhibition of visible bacterial growth incubated for 18 to 20 hrs by CLSI method; details: time 18-20 hrs; in short: as §1

O=C(Nc1nnc(-c2cccs2)o1)c1cc(C(F)(F)F)n[nH]1
MIC [1]: > 64 µg/mL | MIC [2]: > 64 µg/mL

O=C(Nc1nnc(-c2cccs2)o1)c1ccc(C(F)(F)F)cc1
MIC [1]: 2 µg/mL (≈ 5.89 µM) | MIC [2]: 2 µg/mL (≈ 5.89 µM)

CC(=O)NC[C@H]1CN(c2ccc(N3CCOCC3)c(F)c2)C(=O)O1 [LINEZOLID]
MIC [3]: > 64 µg/mL | MIC [4]: 1 µg/mL (≈ 2.96 µM) | MIC [5]: 0.5 µg/mL (≈ 1.48 µM) | MIC [6]: 0.5 µg/mL (≈ 1.48 µM) | MIC [7]: 1 µg/mL (≈ 2.96 µM) | MBC [8]: > 128 µg/mL | MIC [9]: 1 µg/mL (≈ 2.96 µM) | MIC [10]: > 64 µg/mL | MIC [11]: > 64 µg/mL | MIC [12]: 1 µg/mL (≈ 2.96 µM) | MIC [13]: 1 µg/mL (≈ 2.96 µM) | MIC [14]: 1 µg/mL (≈ 2.96 µM) | MIC [15]: 1 µg/mL (≈ 2.96 µM) | Activity [16]: 1.7 log10CFU/ml | MIC [17]: 1 µg/mL (≈ 2.96 µM) | MIC [18]: 0.5 µg/mL (≈ 1.48 µM)

O=C(Nc1nnc(-c2cccs2)o1)c1ccc(C(F)(F)F)s1
MIC [1]: 2 µg/mL (≈ 5.79 µM) | MIC [2]: 4 µg/mL (≈ 11.6 µM)

O=C(Nc1nnc(-c2cccs2)o1)c1ccc(SC(F)F)cc1
MIC [1]: 4 µg/mL (≈ 11.3 µM) | MIC [2]: 4 µg/mL (≈ 11.3 µM)

O=C(Nc1nnc(-c2cccs2)o1)c1ccc([N+](=O)[O-])cc1
MIC [1]: 8 µg/mL (≈ 25.3 µM) | MIC [2]: 4 µg/mL (≈ 12.6 µM)

O=C(Nc1nnc(-c2cccs2)o1)c1ccc(OC(F)F)cc1
MIC [1]: 32 µg/mL (≈ 94.9 µM) | MIC [2]: 32 µg/mL (≈ 94.9 µM)

O=C(Nc1nnc(-c2cccs2)o1)c1cccc(C(F)(F)F)n1
MIC [1]: 16 µg/mL (≈ 47 µM) | MIC [2]: 16 µg/mL (≈ 47 µM)

O=C(Nc1nnc(-c2cccs2)o1)c1ccc(C(F)(F)F)cn1
MIC [1]: 32 µg/mL (≈ 94 µM) | MIC [2]: 64 µg/mL (≈ 188 µM)

CN[C@H](CC(C)C)C(=O)N[C@H]1C(=O)N[C@@H](CC(N)=O)C(=O)N[C@H]2C(=O)N[C@H]3C(=O)N[C@H](C(=O)N[C@H](C(=O)O)c4cc(O)cc(O)c4-c4cc3ccc4O)[C@H](O)c3ccc(c(Cl)c3)Oc3cc2cc(c3O[C@@H]2O[C@H](CO)[C@@H](O)[C@H](O)[C@H]2O[C@H]2C[C@](C)(N)[C@H](O)[C@H](C)O2)Oc2ccc(cc2Cl)[C@H]1O [VANCOMYCIN]
Activity [19]: inactive | MBC [8]: 1 µg/mL (≈ 0.69 µM) | Activity [20]: inactive | MIC [21]: 0.5 µg/mL (≈ 0.345 µM) | MIC [22]: 32 µg/mL (≈ 22.1 µM) | MIC [18]: 0.5 µg/mL (≈ 0.345 µM) | MIC [23]: > 64 µg/mL | MIC [24]: > 2 µg/mL | MIC [25]: 1 µg/mL (≈ 0.69 µM)

O=C(Nc1nnc(-c2cccs2)o1)c1ccc(F)cc1
MIC [1]: 32 µg/mL (≈ 111 µM) | MIC [2]: 32 µg/mL (≈ 111 µM)

CSc1ccc(C(=O)Nc2nnc(-c3cccs3)o2)cc1
MIC [1]: 4 µg/mL (≈ 12.6 µM) | MIC [2]: 4 µg/mL (≈ 12.6 µM)
